Source: ChEMBL document CHEMBL5126583, “Cytotoxicity of cinchona alkaloid organocatalysts against MES-SA and MES-SA/Dx5 multidrug-resistant uterine sarcoma cell lines” (Bioorg Med Chem, 2022)
Calls of active or inactive are those of the source. The calls are words filed in the database; no cut-off is given here.

Legend:
MES-SA [1] = test: Cytotoxicity against human MES-SA cells assessed as cell growth inhibition incubated for 144 hrs by fluorescence microplate reader assay; type: functional, cell-based
Summary of the method: (§1)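 MES-SA (mCherry) and doxorubicin-selected Dx5 (eGFP; pretreated with 500 nM doxorubicin to keep P-gp expression) co-cultured, 1250 cells each per well, settled overnight. Serial dilutions added, 144 h incubation. Viability read by fluorescence (mCherry ex 585/em 610 nm; eGFP ex 485/em 510 nm). IC50 by automated curve evaluation; two-sided unpaired t-test.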

MES-SA/Dx5 [2] = test: Cytotoxicity against multidrug resistance human MES-SA/Dx5 cells assessed as cell growth inhibition incubated for 144 hrs by fluorescence microplate reader assay; type: functional, cell-based; conditions: MES-SA/Dx5, 144 h; summary of the method: as §1
[3] = Resistance ratio of IC50 for cytotoxicity against multidrug resistance human MES-SA/Dx5 cells to IC50 for cytotoxicity against human MES-SA cells; type: functional
MES-SA [4] = test: Cytotoxicity against human MES-SA cells assessed as cell growth inhibition incubated for 144 hrs in presence of P-gp inhibitor Tariquidar by fluorescence microplate reader assay; type: functional, cell-based
Summary of the method: (§2)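 Co-culture of fluorescent MES-SA (mCherry) and Dx5 (eGFP, doxorubicin 500 nM pretreated) exposed to serial dilutions plus 0.4 µM tariquidar for 144 h. Per-line fluorescence read-out gave IC50. Resistance ratio = IC50 Dx5 / IC50 MES-SA; significance by two-sided unpaired t-test.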

MES-SA/Dx5 [5] = test: Cytotoxicity against multidrug resistance human MES-SA/Dx5 cells assessed as cell growth inhibition incubated for 144 hrs in presence of P-gp inhibitor Tariquidar by fluorescence microplate reader assay; type: functional, cell-based; conditions: MES-SA/Dx5, 144 h; summary of the method: as §2
[6] = Resistance ratio of IC50 for cytotoxicity against multidrug resistance human MES-SA/Dx5 cells in presence of P-gp inhibitor Tariquidar to IC50 for cytotoxicity against human MES-SA cells in presence of P-gp inhibitor Tariquidar; type: functional; summary of the method: as §2
MES-SA/Dx5 [7] = test: Inhibition of P-gp in multidrug resistance human MES-SA/Dx5 cells assessed as inhibition of calcein-AM efflux at 20 uM incubated for 15 mins by calcein-AM staining based flow cytometry analysis
MES-SA/Dx5 [8] = test: Cytotoxicity against multidrug resistance human MES-SA/Dx5 cells assessed as reduction on calcein accumulation by measuring cell distribution at 20 uM incubated for 15 mins by calcein-AM staining based flow cytometry analysis; type: functional; set-up: scale not given: the % may be the effect or the level left; conditions: 0.25 h
Summary of the method: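 Non-fluorescent Dx5 cells, 250 000 per tube, washed in serum-free DMEM, preincubated 5 min at 37 °C with compound at 20 µM. Calcein-AM then added (250 nM final) for 10 min more. Stopped with ice-cold PBS and kept on ice. Calcein fluorescence measured by flow cytometry, TO-PRO-3 live/dead gating. Controls: 20 µM verapamil, medium only.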

MES-SA/Dx5 [9] = test: Cytotoxicity against multidrug resistance human MES-SA/Dx5 cells assessed as inhibition of calcein-AM efflux at 20 uM incubated for 15 mins in presence of metal chelator EDTA by calcein-AM staining based flow cytometry analysis; type: functional, cell-based
Summary of the method: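 Calcein accumulation in non-fluorescent Dx5 cells, 250 000 per tube, with every step from preincubation to measurement in PBS containing 1 µM EDTA. Cells preincubated 5 min with 20 µM compound, then 250 nM calcein-AM for 10 min at 37 °C. Read by flow cytometry with TO-PRO-3 live/dead stain. Controls: verapamil 20 µM, no inhibitor.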

Question: For CC[C@H]1CN2CC[C@H]1C[C@H]2[C@@H](NC(=S)Nc1cc(C(F)(F)F)cc(C(F)(F)F)c1)c1ccnc2ccc(OC)cc12, which IC50 (MES-SA [1]) is on record?
Answer: The IC50 was 1.3 µM.

Question: What about the IC50 (MES-SA/Dx5 [2]) of the same compound?
Answer: The IC50 was 1.5 µM.

Question: What about the “Ratio IC50” value [3] of the same compound?
Answer: The value was 1.2.

Question: What about the IC50 (MES-SA [4]) of the same compound?
Answer: Its IC50 is 1 µM.

Question: And the IC50 (MES-SA/Dx5 [5])?
Answer: The IC50 was 0.9 µM.

Question: And the “Ratio IC50” value [6]?
Answer: Its value is 0.8.

Question: Which IC50 (MES-SA [1]) does the source give for C=C[C@H]1CN2CC[C@H]1C[C@H]2[C@@H](N)c1ccnc2ccc(OC)cc12 here?
Answer: The IC50 was 81 µM.

Question: What about the IC50 (MES-SA/Dx5 [2]) of the same compound?
Answer: Its IC50 is 197 µM.

Question: And the “Ratio IC50” value [3]?
Answer: The value was 2.4.

Question: And the IC50 (MES-SA [4])?
Answer: The IC50 was 115 µM.

Question: What about the IC50 (MES-SA/Dx5 [5]) of the same compound?
Answer: Its IC50 is 121 µM.

Question: What about the “Ratio IC50” value [6] of the same compound?
Answer: Its value is 1.

Question: And the Activity (MES-SA/Dx5 [7])?
Answer: The Activity was “Active”.

Question: Which IC50 (MES-SA [1]) does the source give for CC[C@H]1CN2CC[C@H]1C[C@H]2[C@@H](Nc1c(Nc2cc(C(F)(F)F)cc(C(F)(F)F)c2)c(=O)c1=O)c1ccnc2ccc(OC)cc12 here?
Answer: Its IC50 is 3.6 µM.

Question: And the IC50 (MES-SA/Dx5 [2])?
Answer: Its IC50 is 11 µM.

Question: And the “Ratio IC50” value [3]?
Answer: Its value is 2.9.

Question: And the IC50 (MES-SA [4])?
Answer: Its IC50 is 4.4 µM.

Question: What about the IC50 (MES-SA/Dx5 [5]) of the same compound?
Answer: Its IC50 is 2.3 µM.

Question: And the “Ratio IC50” value [6]?
Answer: Its value is 0.5.

Question: Which results are given for C#C[C@H]1CN2CC[C@H]1C[C@H]2[C@@H](N)c1ccnc2ccc(OC)cc12?
Answer: IC50 (MES-SA [1]): 29 µM; IC50 (MES-SA/Dx5 [2]): 161 µM; Ratio IC50 [3]: 5.6; IC50 (MES-SA [4]): 30 µM; IC50 (MES-SA/Dx5 [5]): 146 µM; Ratio IC50 [6]: 4.9

Question: Which IC50 (MES-SA [1]) does the source give for CC[C@H]1CN2CC[C@H]1C[C@H]2[C@H](O)c1ccnc2ccc(OC)cc12 [HYDROQUININE] here?
Answer: Its IC50 is 48 µM.

Question: And the IC50 (MES-SA/Dx5 [2])?
Answer: The IC50 was 47 µM.

Question: What about the “Ratio IC50” value [3] of the same compound?
Answer: Its value is 1.

Question: For C#C[C@H]1CN2CC[C@H]1C[C@H]2[C@@H](NC(=S)Nc1cc(C(F)(F)F)cc(C(F)(F)F)c1)c1ccnc2ccc(OC)cc12, which IC50 (MES-SA [1]) is on record?
Answer: The IC50 was 4.2 µM.

Question: And the IC50 (MES-SA/Dx5 [2])?
Answer: The IC50 was 3.9 µM.

Question: What about the “Ratio IC50” value [3] of the same compound?
Answer: The value was 0.9.

Question: Which results are given for C=C[C@H]1CN2CC[C@H]1C[C@H]2[C@H](O)c1ccnc2ccc(OC)cc12 [QUININE]?
Answer: IC50 (MES-SA [1]): 93 µM; IC50 (MES-SA/Dx5 [2]): 67 µM; Ratio IC50 [3]: 0.7; IC50 (MES-SA [4]): 91 µM; IC50 (MES-SA/Dx5 [5]): 43 µM; Ratio IC50 [6]: 0.5; Activity (MES-SA/Dx5 [7]): Active

Question: Which results are given for C#C[C@H]1CN2CC[C@H]1C[C@H]2[C@@H](Nc1c(Nc2cc(C(F)(F)F)cc(C(F)(F)F)c2)c(=O)c1=O)c1ccnc2ccc(OC)cc12?
Answer: IC50 (MES-SA [1]): 3.9 µM; IC50 (MES-SA/Dx5 [2]): 14 µM; Ratio IC50 [3]: 3.7; IC50 (MES-SA [4]): 5.5 µM; IC50 (MES-SA/Dx5 [5]): 2.3 µM; Ratio IC50 [6]: 0.4

Question: For CC[C@H]1CN2CC[C@H]1C[C@H]2[C@@H](Nc1c(NCc2ccccc2)c(=S)c1=S)c1ccnc2ccc(OC)cc12, which IC50 (MES-SA [1]) is on record?
Answer: Its IC50 is 57 µM.

Question: What about the IC50 (MES-SA/Dx5 [2]) of the same compound?
Answer: The IC50 was 65 µM.

Question: And the “Ratio IC50” value [3]?
Answer: The value was 1.1.

Question: What about the IC50 (MES-SA [4]) of the same compound?
Answer: Its IC50 is 56 µM.

Question: And the IC50 (MES-SA/Dx5 [5])?
Answer: The IC50 was 50 µM.

Question: What about the “Ratio IC50” value [6] of the same compound?
Answer: The value was 0.9.

Question: What about the Activity (MES-SA/Dx5 [7]) of the same compound?
Answer: The Activity was “Active”.

Question: With Oc1c(CN2CCCCC2)ccc2cccnc12 as the compound, how does the “Ratio IC50” value [3] read?
Answer: The value was 0.1.

Question: With C=C[C@H]1CN2CC[C@H]1C[C@H]2[C@@H](Nc1c(Nc2cc(C(F)(F)F)cc(C(F)(F)F)c2)c(=O)c1=O)c1ccnc2ccc(OC)cc12 as the compound, how does the IC50 (MES-SA [1]) read?
Answer: The IC50 was 4.2 µM.

Question: What about the IC50 (MES-SA/Dx5 [2]) of the same compound?
Answer: Its IC50 is 12 µM.

Question: What about the “Ratio IC50” value [3] of the same compound?
Answer: The value was 3.

Question: What about the IC50 (MES-SA [4]) of the same compound?
Answer: Its IC50 is 4.9 µM.

Question: And the IC50 (MES-SA/Dx5 [5])?
Answer: Its IC50 is 2.7 µM.

Question: What about the “Ratio IC50” value [6] of the same compound?
Answer: The value was 0.5.

Question: What about the Activity (MES-SA/Dx5 [7]) of the same compound?
Answer: The Activity was “Active”.

Question: What does the source list for C#C[C@H]1CN2CC[C@H]1C[C@H]2[C@H](O)c1ccnc2ccc(OC)cc12?
Answer: IC50 (MES-SA [1]): 111 µM; IC50 (MES-SA/Dx5 [2]): 85 µM; Ratio IC50 [3]: 0.8; IC50 (MES-SA [4]): 117 µM; IC50 (MES-SA/Dx5 [5]): 79 µM; Ratio IC50 [6]: 0.7

Question: What does the source list for C=C[C@H]1CN2CC[C@H]1C[C@H]2[C@@H](NC(=S)Nc1cc(C(F)(F)F)cc(C(F)(F)F)c1)c1ccnc2ccc(OC)cc12?
Answer: IC50 (MES-SA [1]): 2.3 µM; IC50 (MES-SA/Dx5 [2]): 2.8 µM; Ratio IC50 [3]: 1.2; Activity (MES-SA/Dx5 [7]): Active

Question: With COc1cccc2c1C(=O)c1c(O)c3c(c(O)c1C2=O)C[C@@](O)(C(=O)CO)C[C@@H]3O[C@H]1C[C@H](N)[C@H](O)[C@H](C)O1 [DOXORUBICIN] as the compound, how does the “Ratio IC50” value [3] read?
Answer: The value was 62.5.

Question: What about the “Ratio IC50” value [6] of the same compound?
Answer: Its value is 0.8.

Question: For CC[C@H]1CN2CC[C@H]1C[C@H]2[C@@H](N)c1ccnc2ccc(OC)cc12, which IC50 (MES-SA [1]) is on record?
Answer: The IC50 was 80 µM.

Question: What about the IC50 (MES-SA/Dx5 [2]) of the same compound?
Answer: Its IC50 is 105 µM.

Question: And the “Ratio IC50” value [3]?
Answer: Its value is 1.3.

Question: What about the IC50 (MES-SA [4]) of the same compound?
Answer: Its IC50 is 82 µM.

Question: And the IC50 (MES-SA/Dx5 [5])?
Answer: The IC50 was 48 µM.

Question: And the “Ratio IC50” value [6]?
Answer: The value was 0.6.

Question: With CC[C@H]1CN2CC[C@H]1C[C@H]2[C@@H](Nc1c(NCc2ccccc2)c(=O)c1=O)c1ccnc2ccc(OC)cc12 as the compound, how does the IC50 (MES-SA [1]) read?
Answer: Its IC50 is 3.1 µM.

Question: What about the IC50 (MES-SA/Dx5 [2]) of the same compound?
Answer: Its IC50 is 21 µM.

Question: What about the “Ratio IC50” value [3] of the same compound?
Answer: Its value is 6.6.

Question: What about the IC50 (MES-SA [4]) of the same compound?
Answer: Its IC50 is 3.9 µM.

Question: And the IC50 (MES-SA/Dx5 [5])?
Answer: The IC50 was 3.4 µM.

Question: And the “Ratio IC50” value [6]?
Answer: The value was 0.9.

Question: What about the Activity (MES-SA/Dx5 [8]) of the same compound?
Answer: Its Activity is 53.1%.

Question: And the Activity (MES-SA/Dx5 [9])?
Answer: The Activity was “Active”.
